Experiments:
[1] = Apparent volume of distribution in Sprague-Dawley rat at 150 umol/kg, po measured up to 1440 mins by LC/MS/MS analysis; assay type: ADME, organism-based; conditions: in vivo, 24 h
[2] = Drug level in rat kidney at 150 umol/kg, po measured measured up to 6 hrs by LC-MS/MS analysis; assay type: ADME, organism-based; conditions: in vivo
In short: (§1)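 Single oral dose of 150 μmol/kg to SD rats, half male and half female, n=6 per group. Rats decapitated at 10 min, 30 min, 2 h and 6 h. Tissues dissected, saline-washed, weighed and homogenised in acetonitrile/water 1:9 (125 mg/mL). Drug level measured against plasma; mean ± SE.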

[3] = Toxicity in Sprague-Dawley rat assessed as induction of histopathological changes in thymus at 25 to 116 mg/kg, po dosed daily for 4 weeks and measured after additional 4 weeks period in absence of drug; assay type: organism-based; conditions: in vivo, 672 h
[4] = Binding affinity to Cu2+ ion assessed as affinity constant by spectrophotometric titration method
[5] = Drug level in rat intestine at 150 umol/kg, po measured measured up to 6 hrs by LC-MS/MS analysis; assay type: ADME, organism-based; conditions: in vivo; in short: as §1
[6] = Binding affinity to Co2+ ion assessed as affinity constant by spectrophotometric titration method
[7] = Toxicity in Sprague-Dawley rat assessed as induction of histopathological changes in thymus. at 25 to 116 mg/kg, po dosed daily for 4 weeks during chronic 4 week toxicity test; assay type: organism-based; conditions: in vivo, 672 h
Mus musculus [8] = experiment: Toxicity in mouse assessed as reduction in eosinophils counts at 200 mg/kg, po dosed once daily for 2 months as 5 days per week schedule; conditions: in vivo, 120 h
[9] = Cmax in Sprague-Dawley rat at 600 umol/kg, po measured up to 1440 mins by LC/MS/MS analysis; assay type: ADME, organism-based; parameters: dose 600 umol/kg, route oral; conditions: in vivo
[10] = Drug level in rat adrenal gland at 150 umol/kg, po measured measured up to 6 hrs by LC-MS/MS analysis; assay type: ADME, organism-based; conditions: in vivo; in short: as §1
Mus musculus [11] = experiment: Toxicity in mouse assessed as increase in reticulocyte population at 200 mg/kg, po dosed once daily for 2 months as 5 days per week schedule; conditions: in vivo, 120 h
[12] = Drug metabolism in rat bile assessed as (2S,3S,4S,5R,6S)-6-[[1-[(1R)-1-benzyl-2-hydroxyethyl]-2-methyl-4-oxo-3-pyridyl]oxy]-3,4,5-trihydroxy-tetrahydropyran-2-carboxylic acid formation at 150 umol/kg, po by LC/TOF/MS/MS analysis; assay type: ADME, organism-based; conditions: in vivo
In short: (§2)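 Bile collected from rats after an oral dose of 150 μmol/kg. Metabolites characterised by β-glucuronidase hydrolysis and LC-TOFMS/MS. M2/M1 ratio followed over 8 h.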

Cytochrome P450 3A5 = Cytochrome P450 3A5 (Homo sapiens, UniProt P20815); experiment: Inhibition of CYP3A5 in human liver microsomes; assay type: ADME
Cytochrome P450 3A5, sequence (P20815 whole entry): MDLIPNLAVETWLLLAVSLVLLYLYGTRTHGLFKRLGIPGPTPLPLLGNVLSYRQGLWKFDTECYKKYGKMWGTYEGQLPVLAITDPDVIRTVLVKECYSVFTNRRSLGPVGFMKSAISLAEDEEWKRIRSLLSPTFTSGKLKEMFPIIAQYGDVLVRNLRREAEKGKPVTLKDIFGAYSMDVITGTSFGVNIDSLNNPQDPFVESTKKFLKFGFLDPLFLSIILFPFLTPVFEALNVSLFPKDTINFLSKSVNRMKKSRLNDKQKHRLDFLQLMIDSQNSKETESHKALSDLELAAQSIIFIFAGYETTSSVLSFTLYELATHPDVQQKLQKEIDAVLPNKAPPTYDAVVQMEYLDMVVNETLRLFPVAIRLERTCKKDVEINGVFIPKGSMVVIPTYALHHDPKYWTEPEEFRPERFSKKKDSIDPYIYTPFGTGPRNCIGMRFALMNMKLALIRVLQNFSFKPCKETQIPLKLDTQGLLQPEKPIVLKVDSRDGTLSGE

[13] = Drug metabolism in rat bile assessed as (2S,3S,4S,5R,6R)-3,4,5-trihydroxy-6-[(2R)-2-(3-hydroxy-2-methyl-4-oxo-1-pyridyl)-3-phenylpropoxy]tetrahydropyran-2-carboxylic acid formation at 150 umol/kg, po by LC/TOF/MS/MS analysis; assay type: ADME, organism-based; conditions: in vivo; in short: as §2
[14] = Binding affinity to Co2+ ion assessed as pM value by spectrophotometric titration method
[15] = AUC (0 to infinity) in Sprague-Dawley rat at 75 umol/kg, po measured up to 1440 mins by LC/MS/MS analysis; assay type: ADME, organism-based; parameters: dose 75 umol/kg, route oral, time infinity; conditions: in vivo, 24 h
[16] = Acid dissociation constant, pKa2 of the compound over pH 1.8 to 11.0 by spectrophotometric titration method; assay type: physicochemical
In short: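 Automated spectrophotometric titration with 0.1 M KOH in 0.1 pH-unit steps. Reading accepted as stable when drift was <0.01 pH unit after a 1.5 min incubation. 10 mm path length cuvette. Spectra fitted by computer to obtain the pKa values.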

Rattus norvegicus [17] = experiment: Iron scavenging activity in iron-overloaded rat assessed as iron removal efficacy at 75 to 1200 umol/kg, po relative to control; assay type: functional
In short: (§3)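 Male SD rats (300 g), fasted overnight, given about 1 μC 59Fe-ferritin i.v. under isoflurane; chelator by oral gavage 1 h later; doses 75, 150, 300, 600 and 1200 μmol/kg. Rats housed in metabolic cages, food returned 1 h post-dose; killed 24 h after ferritin injection. Urine, faeces, liver and gut gamma-counted. Iron removal expressed as % efficacy.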

[18] = Drug metabolism in human liver microsomes assessed as glucuronidation incubated for 1 hr relative to deferiprone; assay type: ADME, Microsome
In short: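 Compound incubated 1 h with rat or human liver microsomes, n = 4, mean ± SD. Glucuronide formed given as percentage of total chelator added. Oxidative metabolism assessed separately.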

[19] = Drug metabolism in human liver microsomes assessed as oxidative metabolism incubated for 1 hr relative to deferiprone; assay type: ADME, Microsome
Mus musculus [20] = experiment: Toxicity in mouse assessed as reduction in total white cell counts at 200 mg/kg, po dosed once daily for 2 months as 5 days per week schedule; conditions: in vivo, 120 h
Rattus norvegicus [21] = experiment: Iron scavenging activity in iron-overloaded rat assessed as iron removal efficacy at 75 to 1200 umol/kg, po; assay type: functional, organism-based; in short: as §3
[22] = Toxicity in Sprague-Dawley rat assessed as induction of mortality at 200 mg/kg, po dosed once daily for 2 months as 5 days per week schedule; assay type: organism-based; conditions: in vivo, 120 h
[23] = Binding affinity to Fe3+ ion assessed as affinity constant by spectrophotometric titration method
In short: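 Automated spectrophotometric titration with 0.1 M KOH in 0.1 pH steps, 3 min equilibration per step, 50 mm cuvette, iron complexes at ca. 40 µM. Titrated in competition with metal hydrolysis species up to pH 12.0. Hydrolysis constants taken from critical compilations. Iron spectra fitted over 400–700 nm.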

[24] = Apparent volume of distribution in Sprague-Dawley rat at 300 umol/kg, po measured up to 1440 mins by LC/MS/MS analysis; assay type: ADME, organism-based; conditions: in vivo, 24 h
[25] = Cmax in Sprague-Dawley rat at 150 umol/kg, po measured up to 1440 mins by LC/MS/MS analysis; assay type: ADME, organism-based; parameters: dose 150 umol/kg, route oral; conditions: in vivo
[26] = Drug level in rat stomach at 150 umol/kg, po measured measured up to 6 hrs by LC-MS/MS analysis; assay type: ADME, organism-based; conditions: in vivo; in short: as §1
Cytochrome P450 3A4 = Cytochrome P450 3A4 (Homo sapiens, UniProt P08684); experiment: Inhibition of CYP3A4 in human liver microsomes; assay type: ADME
Cytochrome P450 3A4, sequence (P08684 whole entry): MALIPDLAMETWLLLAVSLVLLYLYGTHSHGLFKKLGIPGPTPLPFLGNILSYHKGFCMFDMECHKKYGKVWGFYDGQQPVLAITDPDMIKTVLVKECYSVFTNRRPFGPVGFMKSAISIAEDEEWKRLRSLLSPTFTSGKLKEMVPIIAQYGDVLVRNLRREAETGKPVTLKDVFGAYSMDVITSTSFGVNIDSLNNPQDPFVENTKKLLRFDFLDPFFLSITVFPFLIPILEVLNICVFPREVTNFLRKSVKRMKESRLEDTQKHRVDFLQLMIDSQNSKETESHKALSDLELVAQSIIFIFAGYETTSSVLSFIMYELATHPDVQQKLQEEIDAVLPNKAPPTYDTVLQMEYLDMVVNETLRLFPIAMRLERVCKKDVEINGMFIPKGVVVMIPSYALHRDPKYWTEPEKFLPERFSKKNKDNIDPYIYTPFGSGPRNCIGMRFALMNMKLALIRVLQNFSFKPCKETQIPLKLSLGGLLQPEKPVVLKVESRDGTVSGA

[27] = Ratio of drug level in adrenal gland to plasma in rat at 150 umol/kg, po measured within 10 mins by LC-MS/MS analysis; assay type: ADME, organism-based; conditions: adrenal gland and plasma
In short: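 SD rats (half male, half female, n = 6 per group) given a single oral 150 μmol/kg dose. Killed at 10 min, 30 min, 2 h or 6 h; tissues washed in saline, weighed and homogenised in acetonitrile/water 1:9 (125 mg/mL). Tissue levels compared with plasma.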

[28] = Cmax in Sprague-Dawley rat at 300 umol/kg, po measured up to 1440 mins by LC/MS/MS analysis; assay type: ADME, organism-based; parameters: dose 300 umol/kg, route oral; conditions: in vivo

In the case of `Cc1c(O)c(O)cc[n+]1[C@@H](CO)Cc1ccccc1.[Cl-]`, the Vz [1] is reported as 5.29 L/kg, the Drug uptake [2] is reported as “Not Active” and the Activity [3] is reported as “Non-Toxic”. The K [4] was 8.31 pM, the log K [4] was 10.4 and the Drug uptake [5] was “Not Active”. For the same compound, the log K [6] was 6.6, the Activity [7] was “Toxic” and the Activity (Mus musculus [8]) was “Non-Toxic”. For the same compound, the Cmax [9] was 70000 ng/mL, the Drug uptake [10] was “Not Active” and the Activity (Mus musculus [11]) was “Non-Toxic”. For the same compound, the Drug metabolism [12] was “Metabolite_Detected”, the IC50 (Cytochrome P450 3A5) was > 200 µM and the Drug metabolism [13] was “Metabolite_Detected”. For the same compound, the pM [14] was 6.17, the AUC [15] was 16400 ng·h/mL and the pKa [16] was 9.9. For the same compound, the Activity (Rattus norvegicus [17]) was 3.6 - 48.5%, the Drug metabolism [18] was “Metabolite_Detected” and the Drug metabolism [19] was “Metabolite_Detected”. For the same compound, the Activity (Mus musculus [20]) was “Non-Toxic”, the Activity (Rattus norvegicus [21]) was “Dose-dependent effect” and the Activity [22] was “Non-Toxic”. For the same compound, the K [23] was 19.8 pM, the log K [23] was 14.8 and the Vz [24] was 3.72 L/kg. For the same compound, the Cmax [25] was 19900 ng/mL, the Drug uptake [26] was “Not Active” and the IC50 (Cytochrome P450 3A4) was > 200 µM. The Kp at 10 min [27] was 3.3 to 8.8 and the Cmax [28] was 41900 ng/mL.

— ChEMBL document CHEMBL4376902, “CN128: A New Orally Active Hydroxypyridinone Iron Chelator” (J Med Chem, 2020)
